The values below come from ChEMBL document CHEMBL1155364, “Inhibitors of HIV-1 attachment. Part 4: A study of the effect of piperazine substitution patterns on antiviral potency in the context of indole-based derivatives” (Bioorg Med Chem Lett, 2009).

Structures are written as SMILES.

One may read the EC50 as the concentration needed to bring the measured effect to its halfway point. For orientation: CC50 means the concentration giving 50% cytotoxicity. A high value points to lower toxicity to the cells.

The nature of series [1]: Metabolic stability in human liver microsomes after 10 mins. The following applies: read-out: Stability. Format: ADME, Microsome. For orientation: Microsomes from liver hold many membrane-bound enzymes, among them those of drug oxidation.
A short description of series [2]: Metabolic stability in rat liver microsomes after 10 mins. Format: ADME, Microsome. To be noted: read-out: Stability.
Series [3] in a line: (§1) Permeability across monolayer of human Caco-2 cell. Format: ADME, cell-based. To be noted: read-out: permeability. A general note: Caco-2 cells form a polarised layer with tight junctions and transporters.
Series [4] concerns Human immunodeficiency virus 1. As to the kind of experiment: Antiviral activity against HIV1 infected HeLa67 after 3 days by luciferase reporter assay. Format: functional, organism-based. The following applies: Human immunodeficiency virus 1, HeLa67, 72 h. (In general: In a reporter assay the amount or activity of a reporter protein is the signal.)
Series [5] is described as follows: Cytotoxicity against human HeLa67 cell after 3 days by XTT assay. Format: cell-based. To be noted: HeLa67 cells. The method in brief: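 HeLa67 cells exposed to test compounds in parallel with the antiviral assay; XTT read-out 3 days after compound addition, giving CC50.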
Another series relates to Caco-2. The description is as §1. Format: ADME, cell-based.

As to `CCCCCC1CN(C(=O)C(=O)c2c[nH]c3cccc(F)c23)CCN1C(=O)c1ccccc1` (stereo not drawn), the remaining at 10 min in series [1] was 45%; in series [2], 3%. Also, in series [3], the Papp amounted to 6.9 ×10⁻⁶ cm/s.
On to `C[C@@H]1CN(C(=O)c2ccccc2)CCN1C(=O)C(=O)c1c[nH]c2cccc(F)c12`, for which the values for the remaining at 10 min in series [1] and in series [2] were 74% and 2%, respectively. Also, the Papp in series [3] was 5.4 ×10⁻⁶ cm/s.
Consider `O=C(N[C@H]1CCCC[C@@H]1NC(=O)c1ccccc1)C(=O)c1c[nH]c2cccc(F)c12` (relative stereo), for which the EC50 in series [4] is more than 50 µM. For the same compound, in series [5], the CC50 at 72 h was more than 300 µM.
In series [4], `O=C(NC1CCCC(NC(=O)c2ccccc2)C1)C(=O)c1c[nH]c2cccc(F)c12` (stereo not drawn) displayed an EC50 of more than 50 µM. This compound also yielded a half-maximal cytotoxic concentration (CC50) at 72 h in series [5] of more than 300 µM.
Take `CCC1CN(C(=O)C(=O)c2c[nH]c3cccc(F)c23)CCN1C(=O)c1ccccc1` (stereo not drawn): the remaining at 10 min came to 63% in series [1] and 25% in series [2]. In addition, the Papp in series [3] is 17.1 ×10⁻⁶ cm/s.
Regarding `O=C(C(=O)N1CCN(C(=O)c2ccccc2)CC1)c1c[nH]c2cccc(F)c12`, the remaining at 10 min in series [1] turned out to be 98%; in series [2], 51%. The Papp in series [3] worked out at 4.7 ×10⁻⁶ cm/s.
The corresponding values for `COc1cccc2[nH]cc(C(=O)C(=O)N3CCN(C(=O)c4ccccc4)CC3)c12` are 100%, 88% and 4.3 ×10⁻⁶ cm/s.
Regarding `CCCC1CN(C(=O)c2ccccc2)CCN1C(=O)C(=O)c1c[nH]c2cccc(F)c12` (stereo not drawn), the results for the remaining at 10 min in series [1] and in series [2] were 52% and 11%, respectively. The Papp in series [3] was determined as 17.2 ×10⁻⁶ cm/s.
With `C[C@H]1CN(C(=O)c2ccccc2)CCN1C(=O)C(=O)c1c[nH]c2cccc(F)c12`, the values for the remaining at 10 min in series [1] and in series [2] were 85% and 32%, respectively. For the same compound, the Papp in series [3] was 8.8 ×10⁻⁶ cm/s.
Turning to `CCCC1CN(C(=O)C(=O)c2c[nH]c3cccc(F)c23)CCN1C(=O)c1ccccc1` (stereo not drawn), the values for the remaining at 10 min in series [1] and in series [2] were 50% and 25%, respectively. For the same compound, the Papp in series [3] worked out at 15.4 ×10⁻⁶ cm/s.
With `O=C(N[C@H]1CCCC[C@H]1NC(=O)c1ccccc1)C(=O)c1c[nH]c2cccc(F)c12` (relative stereo), the midpoint of the response in series [4], the EC50, lay at 30.5 µM. Moreover, the CC50 at 72 h in series [5] was 65 µM.
`O=C(C(=O)N1CCCN(C(=O)c2ccccc2)CC1)c1c[nH]c2cccc(F)c12` came in with an EC50 in series [4] of more than 50 µM. The compound also returned a CC50 at 72 h in series [5] of more than 300 µM.
On to `CC(C)C1CN(C(=O)C(=O)c2c[nH]c3cccc(F)c23)CCN1C(=O)c1ccccc1` (stereo not drawn), for which the remaining at 10 min in series [1] was 63%; in series [2], 39%. Further, the Papp in series [3] is 16.1 ×10⁻⁶ cm/s.
On to `CC(C)(C)C1CN(C(=O)c2ccccc2)CCN1C(=O)C(=O)c1c[nH]c2cccc(F)c12` (stereo not drawn), for which the remaining at 10 min came out at 68% in series [1] and 49% in series [2]. The Papp in series [3] was 17 ×10⁻⁶ cm/s.
With `O=C(NCCNC(=O)c1ccccc1)C(=O)c1c[nH]c2cccc(F)c12`, the EC50 in series [4] was more than 50 µM. The compound also showed a CC50 at 72 h in series [5] of more than 300 µM.
On to `C[C@@H]1CN(C(=O)c2ccccc2)[C@H](C)CN1C(=O)C(=O)c1c[nH]c2cccc(F)c12` (relative stereo), for which the results for the remaining at 10 min in series [1] and in series [2] were 76% and 59%, respectively. Moreover, the Papp in series [3] was found to be 9.6 ×10⁻⁶ cm/s.
Take `CN(CCCN(C)C(=O)c1ccccc1)C(=O)C(=O)c1c[nH]c2cccc(F)c12`: the EC50 in series [4] is more than 50 µM. This compound also showed a CC50 at 72 h in series [5] of more than 300 µM.
As to `COc1cccc2[nH]cc(C(=O)C(=O)N3CCN(C(=O)c4ccccc4)C[C@H]3C)c12`, the values for the remaining at 10 min in series [1] and in series [2] were 84% and 56%, respectively. Also, in series [3], the Papp was 4.6 ×10⁻⁶ cm/s.
For the compound `CC(C)CC1CN(C(=O)C(=O)c2c[nH]c3cccc(F)c23)CCN1C(=O)c1ccccc1` (stereo not drawn), the remaining at 10 min in series [1] turned out to be 35%; in series [2] it was 13%. In addition, the Papp in series [3] came out at 19 ×10⁻⁶ cm/s.
In the case of `CC1CN(C(=O)C(=O)c2c[nH]c3cccc(F)c23)CCN1C(=O)c1ccccc1` (stereo not drawn), the remaining at 10 min was 100% in series [1] and 32% in series [2]. In series [3], the Papp amounted to 3.6 ×10⁻⁶ cm/s.
In the case of `O=C(NCCCNC(=O)c1ccccc1)C(=O)c1c[nH]c2cccc(F)c12`, the EC50 in series [4] was more than 50 µM. This compound yielded a 50% cytotoxic concentration (CC50) at 72 h in series [5] of more than 300 µM.
In the case of `COc1cccc2[nH]cc(C(=O)C(=O)N3CCN(C(=O)c4ccccc4)CC3C)c12` (stereo not drawn), the remaining at 10 min in series [1] is 84%; in series [2], 72%. Also, in the series with Caco-2, the permeability entry is listed as “Not Active”.
Consider `CCCCCC1CN(C(=O)c2ccccc2)CCN1C(=O)C(=O)c1c[nH]c2cccc(F)c12` (stereo not drawn), for which the remaining at 10 min in series [1] stood at 29%; in series [2], 0%. The Papp in series [3] amounted to 15.4 ×10⁻⁶ cm/s.
Consider `CC(C)(C)C1CN(C(=O)C(=O)c2c[nH]c3cccc(F)c23)CCN1C(=O)c1ccccc1` (stereo not drawn), for which the remaining at 10 min came out at 58% in series [1] and 44% in series [2]. The Papp in series [3] came out at 19 ×10⁻⁶ cm/s.
Take `CC(C)C1CN(C(=O)c2ccccc2)CCN1C(=O)C(=O)c1c[nH]c2cccc(F)c12` (stereo not drawn): the remaining at 10 min in series [1] was 59%; in series [2], 31%. In series [3], the Papp turned out to be 16.5 ×10⁻⁶ cm/s.
`C[C@@H]1CN(C(=O)c2ccccc2)C[C@H](C)N1C(=O)C(=O)c1c[nH]c2cccc(F)c12`: the figures for the remaining at 10 min in series [1] and in series [2] were 55% and 2%, respectively. In addition, in series [3], the Papp was less than 1.5 ×10⁻⁶ cm/s.
As to `C[C@@H]1CN(C(=O)c2ccccc2)[C@@H](C)CN1C(=O)C(=O)c1c[nH]c2cccc(F)c12`, the remaining at 10 min in series [1] is 43%; in series [2] it was 0%. Moreover, the Papp in series [3] was found to be 5 ×10⁻⁶ cm/s.
Turning to `COc1cccc2[nH]cc(C(=O)C(=O)N3CCN(C(=O)c4ccccc4)C[C@@H]3C)c12`, the remaining at 10 min in series [1] stood at 98%; in series [2], 75%. Further, the permeability entry with Caco-2 was “Not Active”.
With `CC(C)CC1CN(C(=O)c2ccccc2)CCN1C(=O)C(=O)c1c[nH]c2cccc(F)c12` (stereo not drawn), the remaining at 10 min in series [1] came out at 38%; in series [2], 7%. Further, the Papp in series [3] stood at 17.1 ×10⁻⁶ cm/s.
With `CC1CN(C(=O)c2ccccc2)CCN1C(=O)C(=O)c1c[nH]c2cccc(F)c12` (stereo not drawn), the remaining at 10 min in series [1] was determined as 82%; in series [2], 12%. In series [3], the Papp is 7.2 ×10⁻⁶ cm/s.
Compound `CN(CCN(C)C(=O)c1ccccc1)C(=O)C(=O)c1c[nH]c2cccc(F)c12` had an EC50 in series [4] of more than 50 µM. In series [5], this compound yielded a CC50 at 72 h of more than 300 µM.
For the compound `O=C(C(=O)N1CC2CC1CN2C(=O)c1ccccc1)c1c[nH]c2cccc(F)c12` (stereo not drawn), in series [4], the EC50 was more than 50 µM. Also, the CC50 at 72 h in series [5] is more than 300 µM.
For the compound `CCC1CN(C(=O)c2ccccc2)CCN1C(=O)C(=O)c1c[nH]c2cccc(F)c12` (stereo not drawn), the figures for the remaining at 10 min in series [1] and in series [2] were 55% and 8%, respectively. Also, the Papp in series [3] is 15 ×10⁻⁶ cm/s.
The matching figures for `C[C@@H]1CN(C(=O)C(=O)c2c[nH]c3cccc(F)c23)C[C@H](C)N1C(=O)c1ccccc1`: 69%, 16% and 7.3 ×10⁻⁶ cm/s.
